T cruzi inh = inhibitors of intracellular T. cruzi growth, primary screen, luminescence, NIH3T3 host cells. inhibition, % (no concentration beside the values). 300,000 tested, 1.4% active. AID 1885, 2009. T. cruzi beta-gal in NIH3T3, 90 h;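 active = mean inhibition across valid replicates above about 55%, limit read from the data; inconclusive = mean below that limit but half or more replicates reach it; inactive = mean below it, under half of replicates reach it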;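 also: signal also drops with host cell toxicity which is not excluded here; higher percent means less beta-gal luminescence so fewer parasites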
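assay system = mouse NIH/3T3 fibroblasts infected with β-gal-expressing T. cruzi Tulahuen C4 | input = 5,000 NIH/3T3 host cells per well | buffer or medium = DMEM plus 2% FBS | timing = 3 h host attachment, then at least 90 h co-culture | measured by = GalScreen luminescence, 60 min | evaluation = luminescence reflecting intracellular parasite burden, expressed as percent inhibition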
AI-2 QS modul = Vibrio harveyi AI-2 quorum sensing modulators, primary screen, JMH597 strain, luminescence/OD600 ratio; Vibrio harveyi JMH597 AI-2 luminescence/OD600 ratio, 9 h; hits give low values; strain lacks LuxN and CqsS sensors; 0 = neutral-control median; activity change, % at 7.5 µM; 300,000 tested, 0.4% active; in the data active = activity change below about -75%, passing the limit was not always enough; inconclusive = no clear call, values can overlap the other calls;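 also: luminescence divided by OD600 gain over 9 h not by final OD600 alone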
PP1 counter = PP1-alpha phosphatase inhibitors, primary screen, counter-screen for PP5 inhibitor project, biochemical, fluorescence, OMFP substrate, single point. inhibition, % at 6.7 µM. Serine/threonine-protein phosphatase PP1-alpha catalytic subunit (Homo sapiens), P62136. AID 2235, 2010. purified PP1alpha. 320,000 tested, 0.9% active;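 active = inhibition above the mean inhibition of all tested compounds plus 3 SD, computed separately for each screening campaign, cut at about 15% in these data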
Target sequence (P62136 whole entry, looked up): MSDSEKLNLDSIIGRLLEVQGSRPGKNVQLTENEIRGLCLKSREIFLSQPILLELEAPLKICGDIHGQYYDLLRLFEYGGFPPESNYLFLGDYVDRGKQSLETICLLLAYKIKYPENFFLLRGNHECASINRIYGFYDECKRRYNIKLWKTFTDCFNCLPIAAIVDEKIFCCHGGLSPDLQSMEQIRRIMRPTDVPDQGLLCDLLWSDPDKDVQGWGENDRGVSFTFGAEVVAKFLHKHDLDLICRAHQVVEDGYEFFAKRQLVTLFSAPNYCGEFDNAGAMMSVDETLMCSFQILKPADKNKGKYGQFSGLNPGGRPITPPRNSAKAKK
pCIP destab = p/CIP-EGFP fusion destabilizers, primary screen, fluorescence, F442A cells; decrease of EGFP signal, % at 10 µM; 290,000 tested, 0.01% active; AID 1984, 2009; Q05BA5; 16 h;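 active = EGFP signal decrease of at least 30% at 10 µM or well 3 SD below plate mean, unless failing retest; inactive = the rest, including hits failing retest or dose response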
UBC13 inh = UBC13 polyubiquitin chain formation inhibitors, primary screen, biochemical, TR-FRET, uHTS | Ubiquitin-conjugating enzyme E2 N (Homo sapiens), P61088 | inhibition, % at 20 µM | 330,000 tested, 0.47% active | AID 485273, 2010; in the data active = inhibition above about 45%, passing the limit was not always enough; inconclusive = no clear call, values can overlap the other calls
Target sequence (P61088 whole entry, looked up): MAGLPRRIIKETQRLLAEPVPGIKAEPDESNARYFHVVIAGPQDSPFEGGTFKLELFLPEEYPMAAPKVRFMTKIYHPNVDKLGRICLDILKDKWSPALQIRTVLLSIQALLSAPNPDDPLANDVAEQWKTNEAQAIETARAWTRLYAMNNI
Each line names hits and unclear results; the compound was inactive in the other large screens. Rows were chosen to be rich in hits. Some 2.8% of all compounds tested hit in one or more screens of this group.

Cc1ccc2[nH]c(=O)c(C(c3nnnn3C(C)(C)C)N(Cc3ccco3)CC3CCCO3)cc2c1 (stereo unspecified)	T cruzi inh 60
CCc1c(C)c2ccc(OCC(=O)NCC3CCC(C(=O)O)CC3)cc2oc1=O (stereo unspecified)	none
COc1ccc(NC(=O)N(C)C[C@H]2Oc3ccc(NS(=O)(=O)c4c(C)noc4C)cc3C(=O)N([C@H](C)CO)C[C@@H]2C)cc1	none (no result: T cruzi inh, AI-2 QS modul, PP1 counter, pCIP destab)
Oc1ccc(N=Nc2ccc3c(c2)OCCO3)c(O)c1	none
Cc1[nH]cnc1C(=O)N/N=C/c1ccc([N+](=O)[O-])s1	T cruzi inh 57, AI-2 QS modul inconclusive
COc1ccc(C2c3[nH]c4ccccc4c3C[C@H]3C(=O)N(C4CCN(Cc5ccccc5)CC4)CC(=O)N23)c(OC)c1 (stereo partly specified)	none
Cc1ccsc1C(=O)Nc1nnc(-c2ccco2)o1	AI-2 QS modul -127.2
COc1ccccc1C1c2ccc3ccccc3c2Oc2ncn(CCN(C)C)c(=N)c21 (stereo unspecified)	none
O=C(COC(=O)C1CC2C=CC1C2)NCCc1ccccc1 (stereo unspecified)	none
NS(=O)(=O)c1ccc(N=C2C(=O)Nc3ccccc32)cc1	PP1 counter 16
COc1cc(CC(=O)Nc2ccc(S(=O)(=O)NC3=NCCCCC3)cc2)cc(OC)c1OC	none
CCOC(=O)c1c(NC(=O)C2=C(C)NC(=S)NC2c2ccccc2C(F)(F)F)sc(C)c1C (stereo unspecified)	T cruzi inh 62.4
Cc1ccc(CCNC(=O)CN2C(=O)COc3ccccc32)cc1	T cruzi inh 67
O=C(NCC(c1cccs1)N1CCOCC1)c1cc([N+](=O)[O-])cc([N+](=O)[O-])c1 (stereo unspecified)	T cruzi inh 73
O=C(c1ccc2c(c1)OCO2)C1CCCN(C2CCN(CCc3ccccc3)CC2)C1 (stereo unspecified)	T cruzi inh 69
O=C(NNc1nc2cc3c(cc2s1)OCO3)c1cccc(F)c1	AI-2 QS modul -88
O=C(Cn1ccnc1)c1ccc(Cl)cc1	T cruzi inh 59
CC(C)(C)NC(=O)COC(=O)c1cc(S(=O)(=O)N2CCCCC2)ccc1N1CCOCC1	none
COc1ccc(CNC(=O)N2CCN(c3ccccc3OC)CC2)cc1	none
N#CC1(NC(=O)COC(=O)c2cc(O)c3ccccc3c2O)CCCCC1	none (no result: pCIP destab)
S=c1[nH]c(-c2ccccc2)cn1/N=C/c1ccncc1	none
Cc1cc(C)n(CC(=O)N/N=C/c2cccs2)n1	none
Cc1ccc2c(c1)N(CC(=O)NCCCN1CCOCC1)C(=O)C(C(C)C)O2 (stereo unspecified)	none (no result: pCIP destab)
CCc1cccc(C)c1NS(=O)(=O)Cc1ccccc1	none
Cc1ccc(S(=O)(=O)N2CCC(C(=O)NCc3ccncc3)CC2)cc1	none
COc1ccc(NS(=O)(=O)c2cccc(C(=O)NC3CCN(Cc4ccccc4)CC3)c2)cc1	T cruzi inh 63
N=c1c2c(-c3ccccc3)c(-c3ccccc3)n(Cc3ccco3)c2ncn1CCCn1ccnc1	T cruzi inh 64 (no result: UBC13 inh)
Cc1cccc2sc(NC(=O)C3CCN(S(=O)(=O)c4cc([N+](=O)[O-])ccc4Cl)CC3)nc12	T cruzi inh 68
CCNc1nc(N)nc(Oc2ccc(OCCOc3ccc(Cl)cc3Cl)nn2)n1	T cruzi inh 66
N=c1c2c(-c3ccccc3)c(-c3ccccc3)n(Cc3ccccc3)c2ncn1CCO	T cruzi inh 57
COc1ccccc1CNC(=O)CSc1ncc(C(=O)Nc2ccccc2)c(=O)n1C	UBC13 inh 65 (no result: pCIP destab)
Cc1ccccc1C1c2[nH]c3ccccc3c2C[C@H]2C(=O)N(C3CCN(Cc4ccccc4)CC3)CC(=O)N12 (stereo partly specified)	T cruzi inh 61
COc1ccc(CCNC(=O)CCn2c(=O)c3cccn3c3ccc(F)cc32)c(OC)c1OC	none
Cc1sc(N/N=C/C=C/c2ccccc2)nc1-c1ccccc1	T cruzi inh 55.4
Cc1cc(C)n(CC(=O)N/N=C/c2ccc([N+](=O)[O-])s2)n1	T cruzi inh 59
CCOc1ccc(/C=N/n2cc(-c3ccccc3)[nH]c2=S)cc1	T cruzi inh 73
CCc1ccc2[nH]c(=O)c(CN(Cc3ccccc3)C(=O)Nc3ccccc3OC)cc2c1	T cruzi inh 66
COCCn1c(C)nnc1SCC(=O)NNC(=O)c1ccc(Br)cc1	none (no result: PP1 counter)
CS(=O)(=O)c1nc(-c2cccs2)cc(C(F)(F)F)n1	T cruzi inh 77, AI-2 QS modul -89
Cc1ccc(NC(=O)c2sccc2C)nc1	none
Cc1cc(C(=O)N/N=C/c2ccc([N+](=O)[O-])s2)n[nH]1	T cruzi inh 57
C#CCNC(=O)C1=C[C@H](c2ccc3c(c2)OCO3)[C@@H](CCCO)[C@H](OCC)O1	none
Cc1c(C(=O)Nc2ccccn2)oc2c(Cl)cccc12	none (no result: pCIP destab)
Cc1ccc(Nc2nnc(C)c3ccccc23)c(C)c1	none (no result: pCIP destab)
O=C(CO/N=C/c1ccc(Cl)cc1Cl)NNC(=O)c1ccc(Cl)cc1Cl	AI-2 QS modul -88
CN1CCC(N(C)S(=O)(=O)c2ccc(NC(=O)COc3cccc(Cl)c3)cc2)CC1	T cruzi inh 55.9 (no result: pCIP destab)
Cc1noc(C)c1CSCC(=O)OCc1nnc(-c2ccc([N+](=O)[O-])cc2)o1	none (no result: T cruzi inh, AI-2 QS modul, PP1 counter, pCIP destab)
CC(=O)O[C@@H]1[C@@H](O)[C@@H](O)[C@H](Oc2c(-c3ccc(O)cc3)oc3c(CC=C(C)C)c(O)cc(O)c3c2=O)O[C@H]1C	UBC13 inh 46 (no result: pCIP destab)
Oc1ccc(N=Nc2ccc3c(c2)OCCO3)c2cccnc12	T cruzi inh 83
CCOC(=O)N1CCC(NC(=O)c2ccccc2C(=O)O)CC1	none (no result: AI-2 QS modul)
N#Cc1ccccc1Sc1ccccc1C(=O)NCC(c1ccco1)N1CCCCC1 (stereo unspecified)	none (no result: T cruzi inh, AI-2 QS modul, pCIP destab)
O=C(CCOc1ccccc1)Nc1ccc([N+](=O)[O-])cc1	AI-2 QS modul -79
CC(C)c1cccc(OCCCCN(C)C)c1	T cruzi inh 65.0
CC(C)CCc1noc(CN(C)CC2CCN(Cc3ccccc3)CC2)n1	T cruzi inh 55
